Experimental data from ChEMBL document CHEMBL1125106, “1-(Thienylalkyl)imidazole-2(3H)-thiones as potent competitive inhibitors of dopamine beta-hydroxylase” (J Med Chem, 1990).
Blank lines part the entries; values can stand above or below the compound they belong to.

Experiments:
[1] = DBH (dopamine beta-hydroxylase) activity expressed as Ki value determined by degree to which compound inhibited conversion of tyramine to octopamine
In short: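 Bovine adrenal medulla DBH, purified in-house (sp act. 44 µmol/min/mg). Incubated at 37 °C, atmospheric pressure, in 0.2 M acetate pH 5.5 with 10 mM ascorbate, 20 mM fumarate, […] and 1300 units catalase. Octopamine formed from tyramine measured by reverse-phase HPLC with fluorescence detection (ex 275, em 315 nm). Six inhibitor and four substrate concentrations tested, DMSO ≤3% final, duplicates; Ki from Dixon analysis.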

[2] = target: T1, Dopamine beta-hydroxylase (Bos taurus, UniProt P15101); assay: Inhibitory activity against bovine adrenal dopamine beta-hydroxylase (DBH)
T1 sequence (P15101 whole entry): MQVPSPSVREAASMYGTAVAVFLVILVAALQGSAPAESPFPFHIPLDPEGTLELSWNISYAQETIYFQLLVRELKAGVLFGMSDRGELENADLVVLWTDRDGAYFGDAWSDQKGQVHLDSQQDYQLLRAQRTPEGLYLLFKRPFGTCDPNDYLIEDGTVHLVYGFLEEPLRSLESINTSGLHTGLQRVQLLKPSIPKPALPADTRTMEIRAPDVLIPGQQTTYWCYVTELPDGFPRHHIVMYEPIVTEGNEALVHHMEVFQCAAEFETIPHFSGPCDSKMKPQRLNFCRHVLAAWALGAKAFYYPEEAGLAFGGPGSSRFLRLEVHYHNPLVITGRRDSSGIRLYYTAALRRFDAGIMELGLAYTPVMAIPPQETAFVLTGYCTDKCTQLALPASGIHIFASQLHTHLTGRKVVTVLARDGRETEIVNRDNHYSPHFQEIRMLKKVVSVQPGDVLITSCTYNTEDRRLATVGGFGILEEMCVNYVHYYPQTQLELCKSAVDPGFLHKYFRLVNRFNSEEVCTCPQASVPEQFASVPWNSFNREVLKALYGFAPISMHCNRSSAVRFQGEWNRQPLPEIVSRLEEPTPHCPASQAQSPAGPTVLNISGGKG
In short: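 Commercial bovine DBH, assayed by oxygen consumption on an oxygen electrode at 25.0 °C. Mixture contained 2 mM ascorbic acid, 10 mM sodium fumarate, catalase and 10 mM tyramine in 0.1 M sodium acetate pH 5.0. Rates corrected for nonenzymatic ascorbate oxidation. IC50 from duplicates in at least three separate experiments, mean ± SD.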

Rattus norvegicus [3] = assay: Mean arterial blood pressure was determined in SHR (spontaneous hypertensive rat) with administration at peroral dose of 50 mg/kg; assay type: functional; conditions: route oral
In short: (§1)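 Conscious SHR with a carotid catheter externalized at the nape, allowed about 48 h to recover from surgery. Dosed po at 09:00 with vehicle (50% PEG 400) or compound suspension, with treatments reversed the next day in a cross-over design. Mean arterial pressure recorded as 5 min averages and compared with vehicle by paired t test (mean ± SEM, p<0.05).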

Rattus norvegicus [4] = assay: Duration of activity of compound in SHR (spontaneous hypertensive rat) at the dose of 50 mg/kg (po); assay type: functional; in short: as §1
Rattus norvegicus [5] = assay: Mean arterial blood pressure was determined in SHR (spontaneous hypertensive rat) with control at a peroral dose of 100 mg/kg; assay type: functional; conditions: route oral; in short: as §1
[6] = Antihypertensive activity as ability to increase tissue DA/NE ratio of mesenteric artery 6 hr after oral administration in fasted SHR (spontaneous hypertensive rat) at the dose of 25 mg/kg (po); assay type: functional
In short: (§2)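 Male fasted SHR given compound orally as a suspension in 50% PEG 400 (0.4 mL/100 g), or vehicle alone. Killed 6 h after dosing. Mesenteric artery homogenized in 0.2 M HClO4 with DTT, EGTA and DHBA internal standard. Catecholamines adsorbed on alumina, eluted with 0.1 M H3PO4, and DA and NE quantified by reverse-phase HPLC. Ratio reported as mean ± SD and compared with vehicle by 2-tailed t test.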

[7] = Antihypertensive activity determined as ability to increase tissue DA/NE ratio of mesenteric artery 6 hr after oral administration in fasted SHR (spontaneous hypertensive rat); assay type: functional; in short: as §2
Rattus norvegicus [8] = assay: Mean arterial blood pressure was determined in SHR (spontaneous hypertensive rat) with administration at peroral dose of 25 mg/kg; assay type: functional; conditions: route oral; in short: as §1
Rattus norvegicus [9] = assay: Duration of activity of compound in SHR (spontaneous hypertensive rat) at the dose of 100 mg/kg (po); assay type: functional; in short: as §1
Rattus norvegicus [10] = assay: Mean arterial blood pressure was determined in SHR (spontaneous hypertensive rat) with control at a peroral dose of 50 mg/kg; assay type: functional; conditions: route oral; in short: as §1
Rattus norvegicus [11] = assay: Mean arterial blood pressure was determined in SHR (spontaneous hypertensive rat) with control at a peroral dose of 25 mg/kg; assay type: functional; conditions: route oral; in short: as §1
Rattus norvegicus [12] = assay: Mean arterial blood pressure was determined in SHR (spontaneous hypertensive rat) with administration at the dose of 100 mg/kg (po); assay type: functional; in short: as §1
[13] = Antihypertensive activity was determined by its ability to increase DA/NE ratio of mesenteric artery 6 hr after oral administration in fasted SHR (spontaneous hypertensive rat) at the dose of 100 mg/kg (po); assay type: functional; in short: as §2
[14] = Antihypertensive activity was determined by its ability to increase DA/NE ratio of mesenteric artery 6 hr after oral administration in fasted SHR at the dose of 50 mg/kg (po); assay type: functional; in short: as §2
Rattus norvegicus [15] = assay: Duration of activity of compound in SHR (spontaneous hypertensive rat) at the dose of 25 mg/kg (po); assay type: functional; in short: as §1

Structure (SMILES): Fc1ccc(Cn2ccnc2S)s1
IC50 [2]: 4600 nM

Structure (SMILES): Fc1cc(F)cc(Cn2cc[nH]c2=S)c1
Ki [1]: 60 nM | IC50 [2]: 210 nM

Structure (SMILES): Cc1ccc(CCn2ccnc2S)s1
Ki [1]: 160 nM | IC50 [2]: 491 nM

Structure (SMILES): Sc1nccn1Cc1cccs1
Ki [1]: 740 nM | IC50 [2]: 4800 nM

Structure (SMILES): Sc1nccn1CCCCc1cccs1
Ki [1]: 1400 nM | IC50 [2]: 3600 nM

Structure (SMILES): S=c1[nH]ccn1Cc1ccco1
IC50 [2]: 6300 nM

Structure (SMILES): Sc1nccn1Cc1ccc(Cl)s1
IC50 [2]: 1000 nM

Further compounds by falling IC50 [2], results first:

IC50 [2]: 5300 nM
Structure (SMILES): Sc1nccn1Cc1ccsc1

Ki [1]: 480 nM | IC50 [2]: 1900 nM
Structure (SMILES): Sc1nccn1CCCc1cccs1

Ki [1]: 25 nM | IC50 [2]: 130 nM
Structure (SMILES): Sc1nccn1CCc1ccsc1

Ki [1]: 25.5 nM | IC50 [2]: 114 nM
Structure (SMILES): Sc1nccn1CCc1cccs1
Mean arterial blood pressure (Rattus norvegicus [3]): 137 mmHg | Duration (Rattus norvegicus [4]): 8 h | Mean arterial blood pressure (Rattus norvegicus [5]): 170 mmHg | DA/NE ratio [6]: 0.214 | DA/NE ratio [7]: 0.072 | Mean arterial blood pressure (Rattus norvegicus [8]): 137 mmHg | Duration (Rattus norvegicus [9]): 20 h | Mean arterial blood pressure (Rattus norvegicus [10]): 172 mmHg | Mean arterial blood pressure (Rattus norvegicus [11]): 148 mmHg | Mean arterial blood pressure (Rattus norvegicus [12]): 126 mmHg | DA/NE ratio [13]: 0.333 | DA/NE ratio [14]: 0.269 | Duration (Rattus norvegicus [15]): <1 h
